Measured values taken from the EternaBench riboswitch data.

Tested on: MS2 coat protein
Assay: apparent Kd, MS2 coat protein; higher = weaker binding; RNA-MaP array; FMN 200 µM where present
In short: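 Binding was read on Illumina sequencing-chip clusters where stalled E. coli RNA polymerase had transcribed each design. A titration of SNAP-549-labelled MS2 coat protein began at 0.7 or 1.5 nM and doubled to 3 µM, once without ligand and once with constant ligand, in 100 mM Tris-HCl pH 7.5, 80 mM KCl, 4 mM MgCl2, BSA, DTT, yeast tRNA and Tween-20. The apparent Kd is the median of filtered per-cluster binding-curve fits, based on green signal normalised to red-channel RNA signal and control-cluster median Fmax.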

[1] = designed as: OFF switch for flavin mononucleotide, no ligand
[2] = ligand present: flavin mononucleotide, designed as: OFF switch for flavin mononucleotide
[3] = designed as: ON switch for flavin mononucleotide, no ligand
[4] = ligand present: flavin mononucleotide, designed as: ON switch for flavin mononucleotide

Sequence | apparent Kd [1] [nM] | apparent Kd [2] [nM] | apparent Kd [3] [nM] | apparent Kd [4] [nM]
GGAUCGAAUGUGAGGAUAUACCACUGGAUACAGUGGUAGAAGGCACAUGAGGAUCACCCAUGUCCUUACGAUCC | 96.5 | 319 |  | 
GGUCCGUAACAGAAGGCCGUAACUGGUGGUGGCGGAGGAUAUGUGGGCGGCCCUUGACAACAUGAGGAUCACCCAUGUAUGUAA |  |  | 328 | 30.6
AUACAUGAGGAUCACCCAUGUUACUGGGUCUUUUUAGAACGUAGAAGGAUGUUUUUAUACAUAACAUAGGAUAUACAAUAUUGU | 51.8 | 48.9 |  | 
UUUUUUGUAGUGAGGAUAUCGUUGAGGAUGUGGAUCGAGAAGGCACAUGAGGAUCACCCAUGUUAGAUGUGGUU | 262 | 295 |  | 
CUUUAAGUCGAGAAGGACAUGAGGAUCACCCAUGUAGGAUAUCGAUUAGCUUGCAUCCCGAGCCGCAUCGGUGUGACUGGUGGG |  |  | 36.5 | 7.83
UUUUAACAUGAGGAUCACCCAUGUGAGGAUAUCGAAAUUUAUAUUUAUAUUAAUUUUUCGAGAAGGCACAUUUU | 169 | 157 |  | 
GUAGCAUACCGAGGAUAUUCAUAUAGGAAACAAACAUGAGGAUCACCCAUGUGGCGAAAGCCUUGGGAGAAGGCGGAAUGCUAC |  |  | 115 | 21.1
AUUACAUGAGGAUCACCCAUGUACAGCACGUUUCAAAACAGUGAGGAUAUACGAAAUGUAGGAACGUAGAAGGCACUGGGUGCA |  |  | 98.3 | 34.2
AUCAGCUCGUGAGGAUAUACGUCACUGCUUCGGCAGUGUGGUAAGAUCACAUGAGGAUCACCCAUGUAGAAGGCACGAGCUGAU | 21.4 | 471 |  | 
AUCAGCUCGUCAGGAUAUACGUCCCUGCGUCAGCAGUGUGGUAAGAUCACAUGAGGAUCACCCAUGUAGAAGGGACGAGCUGAU | 22.9 | 312 |  | 
CCACCCUGAGGAUAUCCACCCUGAUACAUGAGGAUCACCCAUGUUAAUGCCUGAGUUCCCGGAGAAGGCAGAUUCC | 40.5 | 34.7 |  | 
GGAUAGGACAGAGGAUAUACGUGCUAGAGAUACUGGCAAAAUUUCCUCACAUGAGGAUCACCCAUGUAGAAGGCUGUCCUAUCG | 16.6 | 374 |  | 
GGAGCACGCACAGGAUAUCCGGCGGCGCUCGUCGGAGAAGGGUGACAUGAGGAUCACCCAUGUACGUGCAACUCAGUUUGAGUG |  |  | 95.6 | 40.4
GUCGGAAACGACAAAAGUAGCAUAGGAGAAGGCAUGUCAAAGACAUGAGGAUCACCCAUGUAGCAUGAGGAUAUCCUAUGCUAC |  |  | 5.24 | 4.97
GGGUAAUAUCGAGGAUAUGUCUAGACACAUGAGGAUCACCCAUGUAUGUGUAUAGAAGGCGAUAUUAACAGCAUGUUACAUGGG |  |  | 291 | 60.5
CGAUAACAUAGUUAUCCGUAGCGGACAUGAGGAUCACCCAUGUAGGAUAUGUUACUCAACGAGUAACAGAAGGACAUGAGUCUU | 18.1 | 114 |  | 
CCAGCGUAUGUGAGGAUAUGCUGGUCCUUGGAUCAGCAGAAGGCACAUGAGGAUCACCCAUGUGAGAACGUUGG | 26.5 | 187 |  | 
AAAUUUAACGAAGGAUAUACUAACAUGAGGAUCACCCAUGUGUGUUUCGUGUUGCUGAAAUUCGGGUAGAAGGUCGUAUACAUA | 41 | 28.7 |  | 
GGCGAACAGGCUAACAUGAGGAUCACCCAUGUGGACUCAUGGUAGGAUAUGCUGUACAAAGUACAGCAGAAGGGCCGGUGAGCC |  |  | 139 | 376
CUAUAUUAGUAGAAGGACGGAGAGUAUGUAGUCGUAGGAUAUACAUAAGACAUGAGGAUCACCCAUGUGUGUAUGUUGGGUAUG | 9.66 | 8.03 |  | 
UGGGCUACGUGGUCCGCCAGACGUAGAAGGGUCUACAUGAGGAUCACCCAUGUGACCGUUAGUGGACAGGAUAUACGCGGAGUG | 8.38 | 22.8 |  | 
AUGUGGUUCCCGGCCGUCGUGUACGAGGAUAUCCUCGAACAUGAGGAUCACCCAUGUAACGUUGUGGAGAAGGCGUACGCUCGG |  |  | 31.3 | 5.48
GUUGCACAAGUUAACAUGAGGAUCACCCAUGUCAAAAGACAUGAGGAUAUGGAGCUGAAGAUUAUCCAGAAGGCAUAAUGCUAA |  |  | 460 | 158
